Peptide text beside a SMILES is read from it. * marks the point of attachment. Cbz = O=C(OCc1ccccc1)*
Tests used:
NR4A1 [1] = target: NR4A1 (Homo sapiens, UniProt P22736); assay: NR4A1 degradation in human cell lines by immunoblotting; type: cell-based; details: CHL-1 cells
Summary of the method: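 CHL-1 and A375 human melanoma cells were grown in DMEM with 10% FBS and penicillin/streptomycin. Screening used 250 nM test compound for 16 h, read by immunoblot plus densitometry (n=2). A 16 h dose series gave the 50% degradation concentration. For pathway tests, CHL-1 were pretreated 10 min with 0.5 μM MG132 or 10 μM VHL 032, then exposed 16 h to DMSO or 500 nM. Lysates were made in RIPA with DTT.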

NR4A1 [2] = details: read-out: binding affinity of celastrol to NR4A1 (Kd); cited from earlier work
B16F10 melanoma = B16F10 melanoma syngeneic tumor growth; type: in vivo, mouse; details: WT mice; 1.8 mg/kg NR-V04 or 0.75 mg/kg celastrol i.p. twice a week from day 7
[3] = test system: MC38 colon adenocarcinoma; assay: MC38 colon cancer syngeneic tumor growth; type: in vivo, mouse; details: WT mice; 1.8 mg/kg NR-V04 or 0.75 mg/kg celastrol i.p. twice a week from day 7
Summary of the method: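 Mouse MC38 or Yummer1.7 cells (5 × 10^5) in PBS injected s.c. into 7–9-week-old WT or NSG hosts. Dosing started day 7 once tumors were palpable: test compound 1.8 mg/kg i.p. twice weekly, with celastrol 0.75 mg/kg (1.67 μmol/kg) in MC38 only. Vehicle was 50% phosal PG/45% miglyol 810N/5% polysorbate 80. Tumors were grown to 2 cm diameter endpoint.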

NR4A1 mRNA = NR4A1 mRNA by qPCR in CHL-1 cells; type: cell-based, human; details: 500 nM, time course, ACTB control

Chain of NR4A1 (Homo sapiens, UniProt P22736) (P22736 whole entry): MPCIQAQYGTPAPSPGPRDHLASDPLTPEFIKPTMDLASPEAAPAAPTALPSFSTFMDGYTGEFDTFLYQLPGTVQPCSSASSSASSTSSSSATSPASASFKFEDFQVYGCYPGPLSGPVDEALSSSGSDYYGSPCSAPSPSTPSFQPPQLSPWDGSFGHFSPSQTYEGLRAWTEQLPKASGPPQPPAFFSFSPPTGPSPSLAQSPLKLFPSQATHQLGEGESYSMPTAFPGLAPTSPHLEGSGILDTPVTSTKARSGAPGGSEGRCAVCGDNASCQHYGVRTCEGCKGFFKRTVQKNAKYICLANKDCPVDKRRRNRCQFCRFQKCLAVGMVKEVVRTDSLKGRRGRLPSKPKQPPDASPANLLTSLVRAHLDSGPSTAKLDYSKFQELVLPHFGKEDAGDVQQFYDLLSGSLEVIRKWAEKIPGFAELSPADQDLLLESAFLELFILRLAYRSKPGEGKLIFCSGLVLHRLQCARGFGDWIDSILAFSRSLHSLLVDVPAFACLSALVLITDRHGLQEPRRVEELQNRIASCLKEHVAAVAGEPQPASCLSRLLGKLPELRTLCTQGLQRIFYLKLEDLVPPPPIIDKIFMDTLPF

## CC(C)C[C@@H](C=O)NC(=O)[C@H](CC(C)C)NC(=O)[C@H](CC(C)C)NC(=O)OCc1ccccc1 [MG132] (Cbz-Leu-Leu-Leu-aldehyde)
NR4A1 [1]; 0.5 μM MG132 10 minutes, then 500 nM NR-V04 16 hours
  effect of pretreatment on NR-V04-reduced NR4A1 protein level: effectively rescued

## CC(=O)N[C@H](C(=O)N1C[C@H](O)C[C@H]1C(=O)NCc1ccc(-c2scnc2C)cc1)C(C)(C)C [VHL-032]
NR4A1 [1]; 10 μM VHL 032 10 minutes, then 500 nM NR-V04 16 hours
  effect of pretreatment on NR-V04-induced degradation of NR4A1: prevented

## CC1=C(O)C(=O)C=C2C1=CC=C1[C@@]2(C)CC[C@@]2(C)[C@@H]3C[C@](C)(C(=O)O)CC[C@]3(C)CC[C@]12C [celastrol]
NR4A1 [2]
  Kd: 290 nM
B16F10 melanoma
  tumor growth, B16F10 melanoma: increased growth
[3]
  tumor growth, MC38 model: failed to inhibit tumor growth
NR4A1 [1]; 250 nM, 16 hours, immunoblotting and densitometry
  NR4A1 protein level, initial screening: did not alter
NR4A1 [1]; 16 hours, dose series
  NR4A1 protein level: did not change
NR4A1 mRNA
  NR4A1 mRNA level: increase in NR4A1 mRNA levels after 2 hrs
